Measured values of several laboratories.
Compare with care: the assays were run in different laboratories. Values after ≈ are worked out from the molar mass of the structure shown.

CCOC(=O)c1nnn(-c2cccc(NC(=O)Nc3ccc(Cl)c(Cl)c3)c2)c1C  MIC (Mycolicibacterium fortuitum; microbial growth, broth dilution; ATCC6841; 48 h): > 64 µg/mL
O=c1[nH]c(=O)n([C@H]2C[C@H](O)[C@@H](CO)O2)cc1/C=C/Br  MIC50 (Cowpox virus; microbial growth): 50 µM (≈ 16.7 µg/mL)
CO[C@H]1/C=C/O[C@@]2(C)Oc3c(C)c(O)c4c(O)c(c(/C=N/N5CCN(C)CC5)c(O)c4c3C2=O)NC(=O)/C(C)=C\C=C\[C@H](C)[C@H](O)[C@@H](C)[C@@H](O)[C@@H](C)[C@H](OC(C)=O)[C@@H]1C  MIC (Mycobacterium marinum; microbial growth; 5 days): < 0.78 µM
COC(=O)c1cc(-c2cccc(NC(=O)Nc3ccccc3)c2)on1  MIC (Mycolicibacterium fortuitum; microbial growth, broth dilution; ATCC6841; 48 h): > 64 µg/mL
Nc1ccn(C[C@@H](CO)OCP(=O)(O)O)c(=O)n1  MIC50 (Cowpox virus; microbial growth): 22 µM (≈ 6.14 µg/mL)
COc1ccc(C=NNC(=S)Nc2ccc(C#N)cc2)cc1  IC50 (CCRF-CEM; cell growth or viability; 72 h): > 200 µg/mL
COC(=O)c1cc(-c2cccc(NC(=S)Nc3ccc(C#N)cc3)c2)on1  MIC (Mycolicibacterium fortuitum; microbial growth, broth dilution; ATCC6841; 48 h): 64 µg/mL
Cc1ccnc2c1NC(=O)c1cccnc1N2C1CC1  IC90 (Human immunodeficiency virus 1; viral replication, inhibitor; human PBMC; clinical isolate): 227 nM
COC(=O)c1cc(-c2cccc(NC(=S)Nc3ccccc3Cl)c2)on1  MIC (Mycolicibacterium fortuitum; microbial growth, broth dilution; ATCC6841; 48 h): > 64 µg/mL
N.N.[Cl][Pt][Cl]  IC50 (184B5; cell growth or viability): 5.73 µM
CC(C(=O)N1CCCC1)c1cccc(C(OC(=O)N2CCCC2)c2ccccc2)c1 (stereo not shown)  IC50 (CCRF-CEM; cell growth or viability; 72 h): 42 µM
CO[C@H]1/C=C/O[C@@]2(C)Oc3c(C)c(O)c4c(O)c(c(/C=N/N5CCN(C)CC5)c(O)c4c3C2=O)NC(=O)/C(C)=C\C=C\[C@H](C)[C@H](O)[C@@H](C)[C@@H](O)[C@@H](C)[C@H](OC(C)=O)[C@@H]1C  MIC (Mycolicibacterium fortuitum; microbial growth; ATCC6841): 3.1 to 6.2 µg/mL
COC(=O)c1cc(-c2cccc(NC(=O)Nc3ccccc3F)c2)on1  MIC (Mycolicibacterium fortuitum; microbial growth, broth dilution; ATCC6841; 48 h): > 64 µg/mL
CC(C)CN(C[C@@H](O)[C@H](Cc1ccccc1)NC(=O)O[C@H]1CO[C@H]2OCC[C@H]21)S(=O)(=O)c1ccc(N)cc1  IC50 (Human immunodeficiency virus 1; viral replication; MT4): 0.0032 µM
COC(=O)c1cc(-c2cccc(NC(=S)Nc3cccc(Br)c3)c2)on1  MIC (Mycolicibacterium fortuitum; microbial growth, broth dilution; ATCC6841; 48 h): > 64 µg/mL
COc1cc(C(=O)c2cc3c(-c4ccccc4)c(O)ccc3o2)cc(OC)c1OC  IC50 (CCRF-CEM; cell growth or viability; 72 h): > 50 µM
CCOC(=O)c1c(CSc2ccccc2)n(C)c2cc(Br)c(O)c(CN(C)C)c12  MIC50 (Cowpox virus; microbial growth): > 37 µM
CC(C(=O)n1nnc2ccccc21)c1cccc(C(OC(=O)n2nnc3ccccc32)c2ccccc2)c1 (stereo not shown)  IC50 (CCRF-CEM; cell growth or viability; 72 h): 67 µM
N#Cc1ccc(NC(=S)NN=Cc2ccc(N(CCCl)CCCl)cc2)cc1  IC50 (CCRF-CEM; cell growth or viability; 72 h): 0.7 µg/mL
